Consider ten compounds from ChEMBL document CHEMBL1131333, “2-Iminohomopiperidinium salts as selective inhibitors of inducible nitric oxide synthase (iNOS)” (J Med Chem, 1998).

The target of test [1] is T1, Nitric oxide synthase 3 (Homo sapiens, UniProt P29474).
T1 sequence (P29474 whole entry): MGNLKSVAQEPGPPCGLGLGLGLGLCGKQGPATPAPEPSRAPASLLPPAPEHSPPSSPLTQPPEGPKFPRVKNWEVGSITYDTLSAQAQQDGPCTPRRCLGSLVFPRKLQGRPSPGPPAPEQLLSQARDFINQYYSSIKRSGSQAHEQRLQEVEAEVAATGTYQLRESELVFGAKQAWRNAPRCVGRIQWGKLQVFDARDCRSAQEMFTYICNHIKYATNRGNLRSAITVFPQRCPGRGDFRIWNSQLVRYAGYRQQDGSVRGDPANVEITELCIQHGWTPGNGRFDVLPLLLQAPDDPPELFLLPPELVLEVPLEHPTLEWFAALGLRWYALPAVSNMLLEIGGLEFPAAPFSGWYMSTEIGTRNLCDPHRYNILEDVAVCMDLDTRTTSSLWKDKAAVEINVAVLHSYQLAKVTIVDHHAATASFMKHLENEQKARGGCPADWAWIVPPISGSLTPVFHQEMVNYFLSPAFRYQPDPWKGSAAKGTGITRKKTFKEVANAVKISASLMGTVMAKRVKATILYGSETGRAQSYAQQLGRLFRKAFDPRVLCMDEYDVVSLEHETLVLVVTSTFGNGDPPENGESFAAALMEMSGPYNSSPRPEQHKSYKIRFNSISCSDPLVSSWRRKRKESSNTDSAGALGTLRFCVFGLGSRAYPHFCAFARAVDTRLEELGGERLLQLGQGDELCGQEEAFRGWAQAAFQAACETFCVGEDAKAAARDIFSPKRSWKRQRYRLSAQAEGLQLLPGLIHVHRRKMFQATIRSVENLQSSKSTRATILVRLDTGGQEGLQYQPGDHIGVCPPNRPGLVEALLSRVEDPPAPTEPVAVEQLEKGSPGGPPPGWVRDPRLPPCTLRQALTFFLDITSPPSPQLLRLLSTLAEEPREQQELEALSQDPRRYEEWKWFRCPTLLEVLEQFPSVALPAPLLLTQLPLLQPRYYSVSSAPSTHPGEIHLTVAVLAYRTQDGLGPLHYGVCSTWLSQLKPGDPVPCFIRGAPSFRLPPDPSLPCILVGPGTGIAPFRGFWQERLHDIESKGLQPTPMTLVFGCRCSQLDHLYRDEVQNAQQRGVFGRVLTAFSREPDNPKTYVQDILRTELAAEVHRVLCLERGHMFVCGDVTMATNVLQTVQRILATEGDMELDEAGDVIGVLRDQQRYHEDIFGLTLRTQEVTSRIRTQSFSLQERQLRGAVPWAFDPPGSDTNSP
The experiment in a line: Inhibitory activity evaluated from soluble cell extract of human endothelia constitutive enzyme (Endothelial nitric oxide synthase) and partially purified by DEAE-sepharose chromatography. The method in brief: (§1)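 Recombinant human iNOS, eNOS or nNOS expressed in Sf9 cells (baculovirus). L-[3H]arginine to [3H]citrulline conversion in Tris pH 7.6 with BSA, DTT, CaCl2, FAD, tetrahydrobiopterin, NADPH and 30 μM final L-arginine. Calmodulin at 40 nM final for eNOS and nNOS only. 15 min at 37 °C, stopped with EGTA/HEPES pH 5.5, Dowex separation, scintillation counting. At least duplicate.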

The target in test [2] is Nitric oxide synthase, inducible (Homo sapiens, UniProt P35228). The experiment in a line: Inhibitory activity evaluated for soluble cell extract of human Inducible nitric oxide synthase and partially purified by DEAE-sepharose chromatography. In outline:
as §1

In test [3] the target is T2, Nitric oxide synthase 1 (Homo sapiens, UniProt P29475). Description: Inhibitory activity evaluated from soluble cell extract of human nNeuronal nitric oxide synthase and partially purified by DEAE-sepharose chromatography. The method in brief:
as §1

In test [4] the target is Nitric oxide synthase, inducible (Rattus norvegicus) (UniProt Q06518). Description: The ability of compounds to inhibit Inducible nitric oxide synthase in LPS-treated male Lewis rats at 10 mg/kg dose. It is filed as organism-based. Details: dose 10 mg/kg. In outline: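 Rats dosed 10 mg/kg orally by gavage 1 h before LPS (10 mg/kg ip). Blood taken 5 h after LPS; plasma filtered through a 10 000 MW cutoff filter, and nitrite/nitrate measured fluorometrically. Percent inhibition calculated relative to rats given LPS alone.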
Nitric oxide synthase, inducible (Rattus norvegicus), sequence (Q06518 whole entry): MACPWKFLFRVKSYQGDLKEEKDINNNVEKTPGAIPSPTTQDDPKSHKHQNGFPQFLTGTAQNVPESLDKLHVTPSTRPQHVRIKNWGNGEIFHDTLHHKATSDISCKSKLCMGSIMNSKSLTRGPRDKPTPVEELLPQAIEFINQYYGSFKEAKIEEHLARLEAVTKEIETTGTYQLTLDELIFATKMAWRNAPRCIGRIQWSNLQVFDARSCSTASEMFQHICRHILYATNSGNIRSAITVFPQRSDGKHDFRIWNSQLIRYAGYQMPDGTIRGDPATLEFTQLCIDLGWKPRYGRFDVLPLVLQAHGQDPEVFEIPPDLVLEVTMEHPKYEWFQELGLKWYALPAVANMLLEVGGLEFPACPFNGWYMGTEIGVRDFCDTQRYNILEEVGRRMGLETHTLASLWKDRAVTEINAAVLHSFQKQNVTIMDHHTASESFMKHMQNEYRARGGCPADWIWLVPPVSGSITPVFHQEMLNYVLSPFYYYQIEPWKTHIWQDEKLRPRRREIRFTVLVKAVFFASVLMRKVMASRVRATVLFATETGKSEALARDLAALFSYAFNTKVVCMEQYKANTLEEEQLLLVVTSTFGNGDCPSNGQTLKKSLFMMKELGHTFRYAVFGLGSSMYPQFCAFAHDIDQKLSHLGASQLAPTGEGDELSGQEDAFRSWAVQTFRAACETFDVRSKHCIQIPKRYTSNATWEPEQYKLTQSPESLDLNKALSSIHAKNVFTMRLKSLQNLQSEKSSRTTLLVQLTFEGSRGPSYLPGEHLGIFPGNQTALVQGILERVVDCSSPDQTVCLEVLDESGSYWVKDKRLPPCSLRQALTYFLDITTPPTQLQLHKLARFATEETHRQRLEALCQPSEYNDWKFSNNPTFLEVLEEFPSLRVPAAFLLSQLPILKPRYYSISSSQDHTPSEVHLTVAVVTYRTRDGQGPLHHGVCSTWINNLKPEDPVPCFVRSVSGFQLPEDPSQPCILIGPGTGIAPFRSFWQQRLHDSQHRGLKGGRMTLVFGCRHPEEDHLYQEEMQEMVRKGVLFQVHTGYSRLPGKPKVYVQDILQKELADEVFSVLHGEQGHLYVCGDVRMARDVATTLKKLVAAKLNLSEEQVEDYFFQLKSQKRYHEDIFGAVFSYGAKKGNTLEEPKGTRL

In test [5] the target is T3, Nitric oxide synthase, inducible (Mus musculus, UniProt P29477).
T3 sequence (P29477 whole entry): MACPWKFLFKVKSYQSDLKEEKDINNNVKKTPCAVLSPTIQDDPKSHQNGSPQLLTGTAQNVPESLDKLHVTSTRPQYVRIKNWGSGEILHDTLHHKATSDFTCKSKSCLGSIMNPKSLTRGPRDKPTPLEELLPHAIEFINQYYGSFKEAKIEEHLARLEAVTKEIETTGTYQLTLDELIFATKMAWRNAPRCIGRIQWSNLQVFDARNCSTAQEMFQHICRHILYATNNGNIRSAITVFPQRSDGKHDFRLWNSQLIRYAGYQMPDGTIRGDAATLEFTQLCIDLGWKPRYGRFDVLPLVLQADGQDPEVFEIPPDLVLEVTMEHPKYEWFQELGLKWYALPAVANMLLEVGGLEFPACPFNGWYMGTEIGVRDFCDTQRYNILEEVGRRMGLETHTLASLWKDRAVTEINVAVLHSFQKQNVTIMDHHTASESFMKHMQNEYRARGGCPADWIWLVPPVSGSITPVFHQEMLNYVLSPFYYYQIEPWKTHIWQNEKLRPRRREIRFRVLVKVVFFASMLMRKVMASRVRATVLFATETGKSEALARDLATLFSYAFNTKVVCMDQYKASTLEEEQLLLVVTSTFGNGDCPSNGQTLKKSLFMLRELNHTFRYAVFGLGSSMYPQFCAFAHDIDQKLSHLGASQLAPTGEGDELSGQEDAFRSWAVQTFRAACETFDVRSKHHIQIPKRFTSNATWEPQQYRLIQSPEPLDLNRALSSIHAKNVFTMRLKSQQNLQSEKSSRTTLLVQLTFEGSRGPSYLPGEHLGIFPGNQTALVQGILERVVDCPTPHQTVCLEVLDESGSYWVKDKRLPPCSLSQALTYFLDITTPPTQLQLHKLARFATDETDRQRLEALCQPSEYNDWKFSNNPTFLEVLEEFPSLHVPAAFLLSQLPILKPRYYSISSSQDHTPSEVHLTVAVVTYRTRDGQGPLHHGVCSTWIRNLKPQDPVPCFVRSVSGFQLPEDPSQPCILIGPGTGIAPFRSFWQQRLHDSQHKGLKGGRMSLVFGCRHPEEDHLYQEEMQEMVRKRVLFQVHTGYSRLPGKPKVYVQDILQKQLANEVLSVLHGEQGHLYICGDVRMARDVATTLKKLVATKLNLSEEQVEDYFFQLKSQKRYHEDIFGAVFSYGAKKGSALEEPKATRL
Description: The ability of compound to inhibit mouse Inducible nitric oxide synthase in LPS stimulated mouse RAW cells was determined. It is filed as cell-based. The method in brief:
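RAW 264.7 cells plated at 2×10^5/well and induced 17 h with 10 μg/mL LPS (E. coli O111:B4). Washed, preincubated 1 h on ice in Krebs Ringer/HEPES pH 7.5 with glucose, 30 μM L-arginine and five inhibitor concentrations, then 2 h at 37 °C. Nitrite measured fluorometrically.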

Test [6] deals with T2, Nitric oxide synthase 1. Description: Inhibitory activity evaluated from soluble cell extract of Neuronal nitric oxide synthase and partially purified by DEAE-sepharose chromatography.
For test [7], the target named is T2, Nitric oxide synthase 1. The experiment in a line: Inhibitory activity evaluated from soluble cell extract of human Neuronal nitric oxide synthase and partially purified by DEAE-sepharose chromatography. In outline:
as §1

Structures are written as SMILES.

Nitric oxide synthase, inducible (Homo sapiens, UniProt P35228), sequence (P35228 whole entry): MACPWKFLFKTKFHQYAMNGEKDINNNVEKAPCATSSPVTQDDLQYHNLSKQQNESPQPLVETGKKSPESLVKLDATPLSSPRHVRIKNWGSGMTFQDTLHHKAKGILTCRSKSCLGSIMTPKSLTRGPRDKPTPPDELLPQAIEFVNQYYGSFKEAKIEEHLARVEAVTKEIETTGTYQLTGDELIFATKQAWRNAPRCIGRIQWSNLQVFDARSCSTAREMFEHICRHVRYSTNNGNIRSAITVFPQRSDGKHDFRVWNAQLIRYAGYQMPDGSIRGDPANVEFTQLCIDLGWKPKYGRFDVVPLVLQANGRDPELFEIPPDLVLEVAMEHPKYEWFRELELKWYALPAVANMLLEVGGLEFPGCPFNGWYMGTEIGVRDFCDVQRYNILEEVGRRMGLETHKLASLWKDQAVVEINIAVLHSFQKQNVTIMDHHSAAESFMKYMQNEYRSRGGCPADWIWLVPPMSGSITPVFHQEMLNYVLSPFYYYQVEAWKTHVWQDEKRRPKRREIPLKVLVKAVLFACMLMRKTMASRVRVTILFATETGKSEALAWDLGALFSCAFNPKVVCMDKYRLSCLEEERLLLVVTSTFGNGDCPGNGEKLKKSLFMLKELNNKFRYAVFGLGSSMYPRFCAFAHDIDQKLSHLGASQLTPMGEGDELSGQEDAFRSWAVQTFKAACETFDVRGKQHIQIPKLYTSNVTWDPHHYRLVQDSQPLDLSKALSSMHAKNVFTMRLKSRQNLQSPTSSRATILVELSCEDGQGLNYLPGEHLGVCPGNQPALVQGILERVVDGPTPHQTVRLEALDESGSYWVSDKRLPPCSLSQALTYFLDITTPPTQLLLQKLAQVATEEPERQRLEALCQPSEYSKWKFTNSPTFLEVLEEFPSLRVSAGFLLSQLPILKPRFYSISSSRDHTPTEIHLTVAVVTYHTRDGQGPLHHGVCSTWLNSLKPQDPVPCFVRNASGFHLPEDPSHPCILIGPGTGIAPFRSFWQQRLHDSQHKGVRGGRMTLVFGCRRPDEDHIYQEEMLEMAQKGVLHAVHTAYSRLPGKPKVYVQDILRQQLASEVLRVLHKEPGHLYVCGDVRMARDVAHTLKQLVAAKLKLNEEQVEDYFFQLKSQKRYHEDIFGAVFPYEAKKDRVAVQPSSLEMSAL
T2 sequence (P29475 whole entry): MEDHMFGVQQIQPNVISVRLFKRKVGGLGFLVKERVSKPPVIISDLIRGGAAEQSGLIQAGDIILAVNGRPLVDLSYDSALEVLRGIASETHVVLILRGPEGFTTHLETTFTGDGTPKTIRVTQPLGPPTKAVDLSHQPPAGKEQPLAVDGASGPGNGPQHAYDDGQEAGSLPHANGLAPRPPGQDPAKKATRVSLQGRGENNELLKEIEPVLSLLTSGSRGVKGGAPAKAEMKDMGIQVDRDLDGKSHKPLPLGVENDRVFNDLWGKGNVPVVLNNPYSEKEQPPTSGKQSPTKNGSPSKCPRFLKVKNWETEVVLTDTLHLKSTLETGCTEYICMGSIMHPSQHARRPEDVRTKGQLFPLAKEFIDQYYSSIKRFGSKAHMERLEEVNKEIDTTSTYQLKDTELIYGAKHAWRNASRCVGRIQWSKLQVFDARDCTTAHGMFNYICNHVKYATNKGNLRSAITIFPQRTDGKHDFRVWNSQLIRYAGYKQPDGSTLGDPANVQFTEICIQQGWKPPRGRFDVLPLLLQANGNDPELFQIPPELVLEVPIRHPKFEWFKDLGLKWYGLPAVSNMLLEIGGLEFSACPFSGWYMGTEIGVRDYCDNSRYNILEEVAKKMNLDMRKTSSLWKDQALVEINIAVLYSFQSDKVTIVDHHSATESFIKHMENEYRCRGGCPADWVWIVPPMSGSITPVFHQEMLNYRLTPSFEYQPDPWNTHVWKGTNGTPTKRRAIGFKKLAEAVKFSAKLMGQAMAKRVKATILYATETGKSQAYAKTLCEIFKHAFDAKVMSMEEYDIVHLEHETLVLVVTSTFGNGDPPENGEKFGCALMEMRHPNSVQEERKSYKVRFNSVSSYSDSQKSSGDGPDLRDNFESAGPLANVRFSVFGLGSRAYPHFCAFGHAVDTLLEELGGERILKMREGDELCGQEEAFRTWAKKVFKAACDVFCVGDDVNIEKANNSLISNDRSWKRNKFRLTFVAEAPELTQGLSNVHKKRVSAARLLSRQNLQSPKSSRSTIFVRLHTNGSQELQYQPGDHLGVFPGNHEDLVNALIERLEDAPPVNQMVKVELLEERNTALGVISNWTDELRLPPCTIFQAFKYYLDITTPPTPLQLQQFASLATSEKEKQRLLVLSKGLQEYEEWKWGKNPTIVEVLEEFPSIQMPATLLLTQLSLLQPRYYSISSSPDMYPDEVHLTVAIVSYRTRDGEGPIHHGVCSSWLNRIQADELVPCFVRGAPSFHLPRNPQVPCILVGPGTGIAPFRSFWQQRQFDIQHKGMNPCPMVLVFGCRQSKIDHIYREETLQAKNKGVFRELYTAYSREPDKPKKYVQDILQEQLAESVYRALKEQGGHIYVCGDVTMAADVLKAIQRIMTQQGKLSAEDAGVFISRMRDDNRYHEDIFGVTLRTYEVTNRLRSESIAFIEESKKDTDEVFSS

Turning to `CCCCC1CCCCC(N)=N1` (configuration not stated), the 50% inhibitory concentration (IC50) – broadly, the concentration at which inhibition is half-maximal – in test [1] is 103 µM; in test [2] it was 0.5 µM; in test [3] it was 0.85 µM; in test [5] it was 1.6 µM. For the same compound, the inhibition (commonly the percentage by which the read-out fell short of the control) in test [4] worked out at 60%.
Turning to `CCCC1CCCCC(N)=N1` (configuration not stated), it took 9.5 µM to reach half-maximal inhibition in test [1] (IC50). Moreover, in test [4], the inhibition was determined as 85%.
Consider `CCC1CCCCN=C1N` (configuration not stated), for which the IC50 in test [1] was found to be 38 µM; in test [6], 2.4 µM.
On to `C=CCC1CCCCN=C1N` (configuration not stated), for which the concentration for half-maximal inhibition (IC50) in test [1] was 380 µM; in test [6] it was 16 µM; in test [2] it was 5.8 µM; in test [5], 19 µM.
Take `C=CCC1CCCCC(N)=N1` (configuration not stated): in test [1], it took 21 µM to reach half-maximal inhibition (IC50). For the same compound, the inhibition in test [4] worked out at 80%.
`NC1=NCCCCC1`: the IC50 in test [1] worked out at 15 µM; in test [2], 2.1 µM; in test [5], 54 µM.
For `C[C@@H]1CCCC(N)=NC1`, the 50% inhibitory concentration (IC50) in test [1] worked out at 39 µM; in test [3], 3.8 µM.
As for `NC1=NC(c2ccccc2)CCCC1` (configuration not stated), the IC50 in test [1] was 215 µM; in test [2], 14 µM; in test [5], 31 µM; in test [7], 6.6 µM.
For `CCC(CC)CC1CCCCC(N)=N1` (configuration not stated) the same measures were 660 µM, 2.1 µM, 3.3 µM and 5.4 µM.
On to `CC1CCN=C(N)CC1` (configuration not stated), for which the IC50 was found to be 39 µM in test [1], 11 µM in test [6], 5.8 µM in test [2] and 24 µM in test [5].
